From PubChem BioAssay
Granule exo inh = blocks lytic granule exocytosis | TALL-104 LAMP-1 surface exposure, flow cytometry; cells stimulated with thapsigargin and PMA | inhibition, % at 10 µM | 360,000 compounds, 0.66% hits | AID 651702;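 active means inhibition above about 55%, limit read from the data; inconclusive means no clear call, values can overlap the other calls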
ABHD5 PLIN5 PPI = inhibitors of human ABHD5-perilipin-5 interaction. Q00G26+Q8WTS1. Split G. princeps luciferase complementation, luminescence, 4 h. inhibition, % at 4 µM. 360,000 compounds, 0.78% hits. AID 602281;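 active means inhibition above the mean inhibition across every tested compound plus 3 SD, cut at about 22% in these data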;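 further: 0% = DMSO only wells and the 100% control is not disclosed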
Target sequence (Q00G26 whole entry, looked up): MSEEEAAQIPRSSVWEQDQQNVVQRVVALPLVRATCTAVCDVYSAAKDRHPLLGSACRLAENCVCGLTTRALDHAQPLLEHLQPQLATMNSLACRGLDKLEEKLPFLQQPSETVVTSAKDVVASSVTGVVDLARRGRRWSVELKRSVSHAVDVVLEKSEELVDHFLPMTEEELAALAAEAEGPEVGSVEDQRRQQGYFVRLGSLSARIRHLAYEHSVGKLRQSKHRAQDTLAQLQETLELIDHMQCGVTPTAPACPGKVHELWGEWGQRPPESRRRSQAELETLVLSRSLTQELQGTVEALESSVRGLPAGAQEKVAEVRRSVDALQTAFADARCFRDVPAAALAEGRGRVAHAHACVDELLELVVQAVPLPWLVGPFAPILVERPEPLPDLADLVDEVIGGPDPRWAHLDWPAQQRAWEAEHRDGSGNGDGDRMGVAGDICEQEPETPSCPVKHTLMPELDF
Target sequence (Q8WTS1 whole entry, looked up): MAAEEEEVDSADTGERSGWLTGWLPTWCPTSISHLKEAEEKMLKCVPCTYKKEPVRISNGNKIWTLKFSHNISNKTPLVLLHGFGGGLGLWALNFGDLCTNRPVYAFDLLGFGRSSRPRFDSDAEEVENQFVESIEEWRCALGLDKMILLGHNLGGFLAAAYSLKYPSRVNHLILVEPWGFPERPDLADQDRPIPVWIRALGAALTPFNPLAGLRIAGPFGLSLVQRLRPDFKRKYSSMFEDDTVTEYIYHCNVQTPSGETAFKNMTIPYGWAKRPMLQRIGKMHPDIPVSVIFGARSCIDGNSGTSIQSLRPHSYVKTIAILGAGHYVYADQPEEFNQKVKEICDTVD
Mdm2 MdmX PPI = disrupts the human Mdm2-MdmX interaction; inhibition, % at 8 µM; 330,000 compounds, 3% hits; O15151+Q00987; SaOS-2 split-luciferase Mdm2/MdmX complementation, luminescence;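 active means inhibition of at least 50% at 8 µM in the primary screen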
UPR CHOP act = apoptotic UPR (CHOP) activation. 330,000 compounds, 0.34% hits. CHO-CHOP luciferase reporter, luminescence; percent of tunicamycin response over DMSO baseline. activation, % at 10 µM;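 active means at 10 µM dose, activation of 40% or more, normalized to positive control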;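 further: 100% = tunicamycin at 10 µg/mL and 0% = DMSO alone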
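System: CHO-CHOP luciferase reporter cell line; amount: 500 cells/well; buffer or medium: F12 medium containing 10% fetal bovine serum; incubation: 6 h compound exposure at 37 °C after overnight seeding; measured by: luciferase luminescence after 10 min with Steady-Glo reagent; evaluation: % reporter activation, DMSO baseline versus tunicamycin full activation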
UPR XBP1 act = adaptive UPR (XBP1) activation. CHO-XBP1 luciferase reporter, IRE1-XBP1 UPR activation, luminescence; percent of tunicamycin response, DMSO as zero. activation, % at 20 µM. 330,000 compounds, 0.33% hits;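 active means versus positive control, 20 µM dose yields 30% or more activation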;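 further: 100% = tunicamycin at 10 µg/mL and 0% = DMSO only wells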
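Material: CHO cell line with stable XBP1 luciferase reporter; buffer or medium: F12 medium containing 10% fetal bovine serum; compound: single point, 20 µM final compound, 1% DMSO; incubation: 6 h treatment, 37 °C; measured by: glow luminescence from Steady-Glo reagent; evaluation: activation, % of tunicamycin; control set: tunicamycin high, DMSO low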
UPR CHOP confirm = confirmation of apoptotic unfolded protein response (CHOP) activators | shares compounds with UPR CHOP act | CHO-CHOP cells, CHOP-luciferase reporter luminescence; percent of tunicamycin response, DMSO as zero | activation, % at 10 µM | 1,000 compounds, 64% hits; in the data active means activation above about 33%;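 further: 0% = DMSO wells and 100% = tunicamycin 10 µg/mL wells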
XBP1 UPR conf = confirmation of adaptive unfolded protein response (XBP1) activators. shares compounds with UPR XBP1 act. CHO-XBP1 IRE1-XBP1 luciferase reporter, luminescence. activation, % at 20 µM. 1,000 compounds, 63% hits;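 active means reporter signal at least 30% of the positive control's activation in two or more of four replicate wells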;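 further: plate controls were DMSO negative control for no effect and tunicamycin 10 µg/mL positive control for full effect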
Mdm2 MdmX conf = confirmation of human Mdm2/MdmX interaction inhibitors | inhibition, % at 8 µM | 10,000 compounds, 55% hits | Mdm2-MdmX binding, luminescent assay | shares compounds with Mdm2 MdmX PPI; in the data active means inhibition above about 40%
FLuc counter = counter-screen for Mdm2/MdmX inhibitors: full-length luciferase | shares compounds with Mdm2 MdmX PPI | SaOS-2 full-length luciferase counterscreen, luminescence | inhibition, % at 8 µM | 6,200 compounds, 77% hits | AID 504607;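 active means mean inhibition at 8 µM reaching about 37%, which flags the compound as non-specific, limit read from the data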;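 further: p53-null SaOS-2 cells with luciferase driven by a doxycycline-inducible promoter; compound on cells about two nights before reading with doxycycline added after day one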
Numbers without * were called inactive; ? = inconclusive; nt = not tested or not shown. Rows were chosen to be rich in hits. Some 4% of all compounds tested hit in one or more screens of this group.

SMILES | Granule exo inh | ABHD5 PLIN5 PPI | Mdm2 MdmX PPI | UPR CHOP act | UPR XBP1 act | UPR CHOP confirm | Mdm2 MdmX conf | others
CN(C)S(=O)(=O)c1ccc(N2CCCC2)c(C(=O)Nc2nc3ccccc3s2)c1 | 4.2 | 4.2 | 42.0 | 125.1* | 76.1* | 30.3 | nt | XBP1 UPR conf=90.7*
CCOC(=O)COn1c(=O)c(-c2ccc(OC)cc2)[n+]([O-])c2ccccc21 | 2.6 | -3.2 | 2.0 | 3.5 | -1.2 | nt | nt
COc1ccc(NC(=O)c2sc3nc(N4CCOCC4)c4c(c3c2N)CC(C)(C)OC4)c(OC)c1 | 0.7 | -2.9 | 35.1 | 40.1* | 162.7* | 38.9* | nt | XBP1 UPR conf=171.8*
O=C(/C=C\c1cn(-c2ccccc2)nc1-c1ccccc1)Nc1nccs1 | 8.2 | -1.4 | 84.4* | 50.9* | 105.7* | 17.6 | 80.8* | XBP1 UPR conf=113.3*;FLuc counter=28.9
Cc1nc([N+](=O)[O-])c(Br)n1CC(=O)c1ccc(Br)cc1 | -0.9 | 20.0 | 63.2* | 75.1* | -3.3 | 42.8* | 10.1
CC(/C=C/c1ccccc1)=N/NC(=O)c1cnccn1 | -2.7 | 1.1 | -6.0 | 0.2 | -0.1 | nt | nt
COc1ccc(NC(=O)CN2C(=O)N(C)Cc3ccccc32)c(C)c1 | -1.3 | -2.3 | 0.7 | 0.0 | 0.9 | nt | nt
CC(C)(C)C(=O)NC(=S)NNC(=O)c1ccc(-c2ccccc2)cc1 | 0.6 | -5.7 | 57.3* | 69.2* | 72.0* | 84.3* | 45.6* | XBP1 UPR conf=49.7*;FLuc counter=28.9
C=CCOc1ccc2cccc(/C=N/NC(=O)c3cc4cc([N+](=O)[O-])ccc4s3)c2c1 | 1.4 | -1.4 | 32.3 | 54.8* | 46.5* | 31.8 | nt | XBP1 UPR conf=44.9*
COc1ccc(-n2c(=S)[nH]c3cc(C(=O)NCc4ccccc4OC)ccc3c2=O)c(OC)c1 | -5.4 | 0.8 | 18.3 | -0.6 | -2.1 | nt | nt
CCN(CC)S(=O)(=O)c1ccc(/C(O)=C(\C#N)c2nc3ccccc3n2C)cc1 | -2.4 | 6.7 | 18.5 | 0.8 | 8.2 | nt | nt
O=C(COc1ccccc1Cl)Nc1ccc2c(c1)OCCO2 | 7.0 | -4.4 | -105.9 | 7.4 | 0.4 | nt | nt
O=[N+]([O-])c1ccc(N/N=C/c2cccc(O)c2O)c(S(=O)(=O)N2CCOCC2)c1 | 2.0 | 11.7 | 22.5 | 133.2* | 54.3* | 86.3* | nt | XBP1 UPR conf=32.6*
Cc1cc(C)cc(N=Cc2c(O)c3ccccc3oc2=O)c1 | -0.5 | -0.6 | 12.3 | 9.9 | 28.9 | nt | nt
CN1CCN(S(=O)(=O)c2ccc(C3CCCCC3)cc2)CC1 | 1.0 | 0.8 | 14.6 | 0.1 | -2.0 | nt | nt
Cn1cccc1C(=O)NC(=O)COC(=O)c1cc([N+](=O)[O-])ccc1Cl | -6.4 | -1.9 | -17.8 | 0.2 | -2.6 | nt | nt
O=C(CN(c1ccc(Br)cc1)S(=O)(=O)c1ccc(Cl)c([N+](=O)[O-])c1)NCCc1ccccc1 | -1.6 | -5.4 | 33.9 | 26.7 | 0.6 | nt | nt
Cc1ccc(N2CCN(c3ccc(NCc4nc5ccccc5n4C)cc3)CC2)cc1 | 0.5 | -3.8 | 2.4 | 45.1* | 66.1* | 37.0* | nt | XBP1 UPR conf=88.9*
O=[N+]([O-])c1ccc(Sc2cccc3cccnc23)c([N+](=O)[O-])c1 | 5.8 | -7.4 | 93.0* | 256.0* | -2.0 | 158.2* | 86.5* | FLuc counter=56.5*
CN1CCCC1CCNc1ccc2sc3ccccc3c(=O)c2c1 (centres undefined) | 0.4 | 13.5 | -8.4 | 2.3 | 0.4 | nt | nt
COc1ccc(C(CNC(=O)c2ccc(S(=O)(=O)Nc3cccc(C)c3C)cc2)N2CCOCC2)cc1 (centres undefined) | -1.2 | -5.1 | nt | nt | nt | nt | nt
CC(=O)COc1coc(CN2CCN(c3ccc(F)cc3)CC2)cc1=O | 0.9 | 11.2 | 12.3 | -1.9 | -7.9 | nt | nt
O=C1c2cc(F)ccc2-n2c1nc1ccccc1c2=O | 3.7 | -5.5 | 63.2* | 77.2* | 12.3 | 30.1 | 33.5 | FLuc counter=22.6
Nc1c(C(=O)Nc2ccc(S(=O)(=O)N3CCCC3)cc2)sc2nc3ccc(OC(F)(F)F)cc3cc12 | -9.5 | -3.8 | 89.9* | 311.4* | 194.3* | 71.5* | -11.5 | XBP1 UPR conf=161.6*
Cc1ccc(-c2cc(=O)c3cc(C)ccc3[nH]2)cc1 | -2.7 | -1.6 | -20.7 | -0.9 | -5.6 | nt | nt
SMILES | Granule exo inh | ABHD5 PLIN5 PPI | Mdm2 MdmX PPI | UPR CHOP act | UPR XBP1 act | UPR CHOP confirm | Mdm2 MdmX conf | others
CSc1ncccc1C(=O)OCC(=O)c1ccc(Br)s1 | 16.3 | -6.3 | 2.5 | 2.4 | 6.1 | nt | nt
COc1cc(NC(=O)c2ccc(F)cc2)c(OC)cc1Cl | -1.9 | -2.2 | 11.0 | 0.5 | 0.9 | nt | nt
OCC1(CCc2ccccc2)CCCN(C/C=C/c2ccccc2)C1 (centres undefined) | -5.8 | 3.5 | 21.0 | -0.1 | -3.9 | nt | nt
COc1ccc(/C=C/c2ccc3cccc(O)c3n2)c(OC)c1OC | 9.8 | -12.1 | 99.8* | 135.3* | 11.4 | 31.1 | 18.4
CCOc1cc(/C=N/NC(N)=S)cc(Br)c1OCc1ccccc1C | 1.3 | -15.5 | 23.7 | 68.7* | 60.8* | 40.9* | nt | XBP1 UPR conf=60.4*
COc1ccc(-c2sc3ccc(OC)cc3c2-c2ccc(OCCN3CCOCC3)cc2)cc1 | 4.9 | 0.0 | 45.8 | 2.7 | 0.4 | nt | nt
CC(C)N1CCN(c2ccncc2S(=O)(=O)N2CCCCC2)CC1 | -2.8 | 1.1 | nt | nt | nt | nt | nt
CNC(=O)NC(=O)COC(=O)CCc1nc(=O)c2ccccc2n1C | -2.0 | 0.9 | -7.7 | -0.3 | 1.9 | nt | nt
COc1ccc(C2Nc3ccc4ccccc4c3-c3c2c(=O)oc2ccccc32)cc1 (centres undefined) | 5.5 | 10.9 | 79.4* | 49.2* | 133.6* | 46.8* | 20.6
COc1ccc(OCCOc2ccc(S(=O)(=O)N3CCCC3)cc2[N+](=O)[O-])cc1 | -1.6 | 3.4 | -7.5 | 2.1 | -2.0 | nt | nt
COc1ccc2c(c1)c(/C=N/Nc1nc3ccccc3[nH]1)c(C)n2C | 5.6 | 14.1 | 92.8* | 286.5* | 6.5 | 3.2 | 37.3 | FLuc counter=67.9*
CCOc1ccccc1N=Cc1c(O)c2ccccc2oc1=O | -0.6 | -7.4 | 23.4 | 162.4* | 178.9* | 120.2* | nt | XBP1 UPR conf=125.1*
Cc1nn(Cc2ccccc2)c(C)c1NC(=O)CSc1n[nH]c(C)c1[N+](=O)[O-] | -0.7 | -8.8 | 5.7 | 0.8 | -0.4 | nt | nt
CCOC(=O)c1cc(NC(=O)c2ccc(Cl)cc2)c(=O)n2c1oc1ccc(Cl)cc12 | 2.7 | -28.2 | 39.6 | 69.8* | 39.5* | 7.5 | nt | XBP1 UPR conf=45.4*
